pIC50: −log10 of the molar value.
Tests used:
Format in all cases: functional, organism-based
[1] = system: Human immunodeficiency virus 2; test: Antiviral activity against HIV2 isolate CBL20, CBL23, MVP15132 with […] and […] mutation in CBMCs
Outline: (§1)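 PI-selected variants were obtained by weekly culture passage with escalating drug, 0.05 μM rising to 0.25–10 μM, and phenotyped at week 38. Cord blood mononuclear cells were infected for 2 h and plated onto fivefold drug dilutions from 0.00064 to 10 μM at 37°C, 5% CO₂. Cells were refed with drug on day 3. Day-7 culture-fluid RT activity gave IC50. Means come from at least two experiments, each in duplicate. Fold change is relative to wild-type virus.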

[2] = system: Human immunodeficiency virus 1; test: Antiviral activity against HIV1 isolate 5512 with M36I/M and V82T mutation in CBMCs; outline: as §1
[3] = system: Human immunodeficiency virus 1; test: Antiviral activity against wild type HIV1 in CBMCs
Outline: (§2)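 Cord blood mononuclear cells were infected for 2 h with wild-type virus (HIV-1: subtype B clinical isolate 5512; HIV-2: isolates CBL-20, CBL-23, MVP-15132). Cells were plated onto fivefold drug dilutions (0.00064–10 μM) at 37°C, 5% CO₂, and refed with drug-containing medium on day 3. RT enzyme assay was run on day 7, and IC₅₀ fitted. Means of ≥2 independent experiments, each in duplicate.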

[4] = system: Human immunodeficiency virus 2; test: Antiviral activity against HIV2 isolate CBL20, CBL23, MVP15132 with 150V mutation in CBMCs; outline: as §1
[5] = system: Human immunodeficiency virus 2; test: Antiviral activity against HIV2 isolate CBL20, CBL23, MVP15132 with […] and L90M mutation in CBMCs; outline: as §1
[6] = system: Human immunodeficiency virus 2; test: Antiviral activity against HIV2 isolate CBL20, CBL23, MVP15132 with 182L mutation in CBMCs; outline: as §1
[7] = system: Human immunodeficiency virus 2; test: Antiviral activity against wild type HIV2 in CBMCs; outline: as §2
[8] = system: Human immunodeficiency virus 1; test: Antiviral activity against HIV1 isolate 5512 with D30N, […] and […] mutation in CBMCs; outline: as §1
[9] = system: Human immunodeficiency virus 2; test: Antiviral activity against HIV2 isolate CBL20, CBL23, MVP15132 with 182F mutation in CBMCs; outline: as §1
[10] = system: Human immunodeficiency virus 2; test: Antiviral activity against HIV2 isolate CBL20, CBL23, MVP15132 with 154M mutation in CBMCs; outline: as §1
[11] = system: Human immunodeficiency virus 1; test: Antiviral activity against HIV1 isolate 5512 with […] and M46L mutation in CBMCs; outline: as §1
[12] = system: Human immunodeficiency virus 2; test: Antiviral activity against HIV2 isolate CBL20, CBL23, MVP15132 with […] and L99F mutation in CBMCs; outline: as §1
[13] = system: Human immunodeficiency virus 2; test: Antiviral activity against HIV2 isolate CBL20, CBL23, MVP15132 with V62A and L99F mutation in CBMCs; outline: as §1

Structure (SMILES) | pIC50 [1] | pIC50 [2] | pIC50 [3] | pIC50 [4] | pIC50 [5] | pIC50 [6] | pIC50 [7] | pIC50 [8] | pIC50 [9] | pIC50 [10] | pIC50 [11] | pIC50 [12] | pIC50 [13]
Cc1c(O)cccc1C(=O)N[C@@H](CSc1ccccc1)[C@H](O)CN1C[C@H]2CCCC[C@H]2C[C@H]1C(=O)NC(C)(C)C [NELFINAVIR] | 5.76 | 8.00 | 7.85 | 6.88 | 5.59 | 6.97 | 7.19 | 6.17 | 6.61 | 6.20 | 7.51 | 5.65 | 6.02
Cc1cccc(C)c1OCC(=O)N[C@@H](Cc1ccccc1)[C@@H](O)C[C@H](Cc1ccccc1)NC(=O)[C@H](C(C)C)N1CCCNC1=O [LOPINAVIR] | 6.43 | 8.15 | 8.70 | 6.69 | 6.28 | 7.12 | 8.40 |  | 6.84 | 6.32 | 9.00 | 6.38 | 6.30
CCC[C@@]1(CCc2ccccc2)CC(O)=C([C@H](CC)c2cccc(NS(=O)(=O)c3ccc(C(F)(F)F)cn3)c2)C(=O)O1 [TIPRANAVIR] | 5.69 | 6.72 | 7.04 | 6.50 | 6.84 | 5.35 | 6.80 | 9.00 | 6.51 | 5.96 | 7.38 | 5.54 | 6.28
CC(C)CN(C[C@@H](O)[C@H](Cc1ccccc1)NC(=O)O[C@H]1CCOC1)S(=O)(=O)c1ccc(N)cc1 [AMPRENAVIR] | < 5.00 | 8.52 | 7.59 | < 5.00 | < 5.00 | 6.28 | 6.36 | 7.72 | 6.02 | < 5.00 | 6.94 | < 5.00 | 7.01
CC(C)(C)NC(=O)[C@@H]1CN(Cc2cccnc2)CCN1C[C@@H](O)C[C@@H](Cc1ccccc1)C(=O)N[C@H]1c2ccccc2C[C@H]1O [INDINAVIR] | 6.41 | 7.85 | 7.57 | 7.14 | 5.95 | 7.19 | 7.80 | 7.60 | 6.26 | 6.63 | 7.35 | 6.08 | 6.84
